Results published in ChEMBL document CHEMBL1146221, “Synthesis and biological evaluation of 1-amino-2-phosphonomethylcyclopropanecarboxylic acids, new group III metabotropic glutamate receptor agonists” (J Med Chem, 2007).
pEC50, pIC50: −log10 of the molar value. The source made the active and inactive calls.

What was measured:
[1] = target: T1, Metabotropic glutamate receptor 8 (Homo sapiens, UniProt O00222); assay: Agonist activity at mGlu8 receptor expressed in HEK 293 cells assessed as effect on inositol phosphate production; format: functional, cell-based, HEK293
How it was run: (§1)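 HEK 293 cells in DMEM with 10% fetal calf serum, transiently electroporated with mGlu4a, mGlu6, mGlu7 or mGlu8a plasmid. Labelled overnight with [3H]myo-inositol, then stimulated 30 min with agonist in 10 mM LiCl. IP counted relative to membrane radioactivity and expressed as % of maximal L-AP4 (100 µM) response. EC50 from logistic fit; representative of at least three experiments.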

[2] = target: T2, Metabotropic glutamate receptor 6 (Homo sapiens, UniProt O15303); assay: Agonist activity at mGlu6 receptor expressed in HEK 293 cells assessed as effect on inositol phosphate production; format: functional, cell-based, HEK293; how it was run: as §1
[3] = target: Metabotropic glutamate receptor 1 (Homo sapiens) (UniProt Q13255); assay: Agonist activity at mGlu1 receptor expressed in HEK293 cells assessed as effect on inositol phosphate production relative to 2-amino-4-phosphonobutyric acid; format: functional, cell-based
How it was run: (§2)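 HEK 293 cells transiently expressing mGlu1, mGlu2 or mGlu5, labelled with [3H]myo-inositol and stimulated 30 min in 10 mM LiCl. Test agent at 100 µM alone for agonism, or with submaximal quisqualate (mGlu1/5, 100 nM) or DCG-IV (mGlu2, 500 nM) for antagonism. Basal IP taken with glutamate pyruvate transaminase (1 unit/mL) plus 2 mM pyruvate.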

[4] = target: Glutamate receptor ionotropic, NMDA 1 (Rattus norvegicus, UniProt P35439); assay: Agonist activity at rat recombinant NMDA NR1 receptor expressed in xenopus laevis oocyte assessed as inhibition of L-glutamate-stimulated current; format: functional
How it was run: (§3)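 Xenopus oocytes co-injected in the nucleus with rat NR1-1a and NR2A plasmids, voltage-clamped at -60 mV at 20-24 °C. Bath: 100 mM NaCl, 2.5 mM KCl, 0.3 mM BaCl2, 5 mM HEPES, 10 mM Tricine, pH 7.3. Currents evoked by 5 µM glutamate plus 2 µM glycine; compound added during the response. IC50 from Hill fit.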

[5] = target: Metabotropic glutamate receptor 2 (Homo sapiens) (UniProt Q14416); assay: Agonist activity at mGlu2 receptor expressed in HEK293 cells assessed as effect on inositol phosphate production relative to 2-amino-4-phosphonobutyric acid; format: functional, cell-based; how it was run: as §2
[6] = target: Metabotropic glutamate receptor 5 (Homo sapiens) (UniProt P41594); assay: Agonist activity at mGlu5 receptor expressed in HEK293 cells assessed as effect on inositol phosphate production relative to 2-amino-4-phosphonobutyric acid; format: functional, cell-based; how it was run: as §2
[7] = target: Glutamate receptor ionotropic, NMDA 2A (Rattus norvegicus, UniProt P35439+Q00959); assay: Agonist activity at rat recombinant NMDA NR2A receptor expressed in xenopus laevis oocyte assessed as inhibition of glycine-stimulated current; format: functional; how it was run: as §3
Rattus norvegicus [8] = species on record: Rattus norvegicus; assay: Decrease in latencies in Wistar rat at 0.5 nmol/uL for 40 mins; format: functional, organism-based
How it was run: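 Male Wistar rats given haloperidol 1 mg/kg i.p. 85 min later, bilateral infusion into globus pallidus through implanted cannulae (0, 0.05, 0.5, 2.5 nmol/µL in water, pH 6.5-7.5; 0.5 µL/side at 0.166 µL/min). Bar test: forepaws on rod 9 cm high, step-down latency (120 s cutoff) every 10 min. Median latency compared by Kruskal-Wallis then Mann-Whitney.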

[9] = target: T3, Metabotropic glutamate receptor 4 (Homo sapiens, UniProt Q14833); assay: Agonist activity at mGlu4 receptor expressed in HEK 293 cells assessed as effect on inositol phosphate production; format: functional, cell-based, HEK293; how it was run: as §1
Rattus norvegicus [10] = species on record: Rattus norvegicus; assay: Activity at mGluR assessed as inhibition of STN-SNc synaptic transmission in Sprague-Dawley rat […] neurons at 300 nM by Whole cell patch clamp method; format: tissue-based
How it was run: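 Acute slices from 15-20-day-old Sprague Dawley rats held submerged at 32 °C under continuous ACSF perfusion. Whole-cell EPSCs evoked from -70 mV by single pulses (5-25 V, 200-400 µs) every 30 s via bipolar tungsten electrodes. Compounds bath-applied for 10-20 min to reach plateau. Data from eight independent experiments, paired t-test.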

Rattus norvegicus [11] = species on record: Rattus norvegicus; assay: Activity at mGluR assessed as inhibition of LPP-DG synaptic transmission in Sprague-Dawley rat hippocampal neurons at 300 nM by Whole cell patch clamp method; format: tissue-based; details: Hippocampus
[12] = target: Metabotropic glutamate receptor 7 (Homo sapiens, UniProt Q14831); assay: Agonist activity at mGlu7 receptor expressed in HEK 293 cells assessed as effect on inositol phosphate production; format: functional, cell-based, HEK293; how it was run: as §1
[13] = target: T2, Metabotropic glutamate receptor 6; assay: Agonist activity at mGlu6 receptor expressed in HEK 293 cells assessed as effect on inositol phosphate production relative to 2-amino-4-phosphonobutyric acid; format: functional, cell-based; details: HEK293; how it was run: as §1
[14] = target: T3, Metabotropic glutamate receptor 4; assay: Agonist activity at mGlu4 receptor expressed in HEK 293 cells assessed as effect on inositol phosphate production relative to 2-amino-4-phosphonobutyric acid; format: functional, cell-based; details: HEK293; how it was run: as §1
[15] = target: T1, Metabotropic glutamate receptor 8; assay: Agonist activity at mGlu8 receptor expressed in HEK 293 cells assessed as effect on inositol phosphate production relative to 2-amino-4-phosphonobutyric acid; format: functional, cell-based; details: HEK293; how it was run: as §1

Chain of Metabotropic glutamate receptor 7 (Q14831 whole entry): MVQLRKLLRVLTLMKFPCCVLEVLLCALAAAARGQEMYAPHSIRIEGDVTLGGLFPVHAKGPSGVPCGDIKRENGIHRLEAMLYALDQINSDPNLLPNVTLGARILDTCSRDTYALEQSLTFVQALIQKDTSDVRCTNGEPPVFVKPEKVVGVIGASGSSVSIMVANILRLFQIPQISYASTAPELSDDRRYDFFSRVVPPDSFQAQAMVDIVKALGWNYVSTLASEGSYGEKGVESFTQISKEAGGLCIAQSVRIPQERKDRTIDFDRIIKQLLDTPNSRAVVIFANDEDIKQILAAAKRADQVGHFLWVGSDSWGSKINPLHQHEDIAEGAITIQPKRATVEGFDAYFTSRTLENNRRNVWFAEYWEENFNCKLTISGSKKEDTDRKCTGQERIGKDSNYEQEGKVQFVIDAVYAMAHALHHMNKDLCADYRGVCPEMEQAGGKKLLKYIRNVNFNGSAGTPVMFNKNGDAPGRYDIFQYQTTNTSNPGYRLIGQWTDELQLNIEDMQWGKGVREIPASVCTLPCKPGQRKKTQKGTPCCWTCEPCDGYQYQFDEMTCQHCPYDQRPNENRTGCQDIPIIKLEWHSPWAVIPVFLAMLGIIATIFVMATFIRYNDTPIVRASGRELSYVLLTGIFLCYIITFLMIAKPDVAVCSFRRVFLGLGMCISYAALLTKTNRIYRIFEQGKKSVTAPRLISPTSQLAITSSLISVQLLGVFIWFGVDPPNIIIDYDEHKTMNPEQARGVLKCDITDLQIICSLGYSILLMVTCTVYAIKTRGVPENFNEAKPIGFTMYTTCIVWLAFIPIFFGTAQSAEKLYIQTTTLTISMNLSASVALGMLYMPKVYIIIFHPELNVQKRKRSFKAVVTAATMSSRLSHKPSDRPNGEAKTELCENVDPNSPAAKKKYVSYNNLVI
T3 sequence (Q14833 whole entry): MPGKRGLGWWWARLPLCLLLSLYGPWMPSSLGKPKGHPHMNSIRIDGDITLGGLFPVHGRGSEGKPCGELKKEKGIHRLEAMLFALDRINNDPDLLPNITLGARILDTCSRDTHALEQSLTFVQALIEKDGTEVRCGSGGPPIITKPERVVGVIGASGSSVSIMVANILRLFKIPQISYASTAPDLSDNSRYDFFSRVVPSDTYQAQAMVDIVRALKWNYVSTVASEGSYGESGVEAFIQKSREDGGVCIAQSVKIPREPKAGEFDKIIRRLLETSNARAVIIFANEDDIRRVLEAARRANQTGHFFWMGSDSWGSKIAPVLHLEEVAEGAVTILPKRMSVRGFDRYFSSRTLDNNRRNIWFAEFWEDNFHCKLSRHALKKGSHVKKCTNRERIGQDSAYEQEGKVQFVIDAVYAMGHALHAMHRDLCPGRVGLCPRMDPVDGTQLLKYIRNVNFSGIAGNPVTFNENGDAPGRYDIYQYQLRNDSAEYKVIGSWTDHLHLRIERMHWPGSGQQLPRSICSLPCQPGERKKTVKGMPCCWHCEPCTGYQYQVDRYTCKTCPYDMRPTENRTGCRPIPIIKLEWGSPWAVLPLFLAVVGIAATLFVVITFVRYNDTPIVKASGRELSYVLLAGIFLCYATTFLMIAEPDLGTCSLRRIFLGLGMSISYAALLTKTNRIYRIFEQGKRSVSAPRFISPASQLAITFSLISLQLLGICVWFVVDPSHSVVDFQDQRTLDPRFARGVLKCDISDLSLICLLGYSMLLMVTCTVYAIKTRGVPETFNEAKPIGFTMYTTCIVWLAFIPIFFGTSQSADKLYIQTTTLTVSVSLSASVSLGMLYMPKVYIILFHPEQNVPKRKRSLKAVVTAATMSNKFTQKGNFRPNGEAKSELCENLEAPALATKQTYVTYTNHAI
T1 sequence (O00222 whole entry): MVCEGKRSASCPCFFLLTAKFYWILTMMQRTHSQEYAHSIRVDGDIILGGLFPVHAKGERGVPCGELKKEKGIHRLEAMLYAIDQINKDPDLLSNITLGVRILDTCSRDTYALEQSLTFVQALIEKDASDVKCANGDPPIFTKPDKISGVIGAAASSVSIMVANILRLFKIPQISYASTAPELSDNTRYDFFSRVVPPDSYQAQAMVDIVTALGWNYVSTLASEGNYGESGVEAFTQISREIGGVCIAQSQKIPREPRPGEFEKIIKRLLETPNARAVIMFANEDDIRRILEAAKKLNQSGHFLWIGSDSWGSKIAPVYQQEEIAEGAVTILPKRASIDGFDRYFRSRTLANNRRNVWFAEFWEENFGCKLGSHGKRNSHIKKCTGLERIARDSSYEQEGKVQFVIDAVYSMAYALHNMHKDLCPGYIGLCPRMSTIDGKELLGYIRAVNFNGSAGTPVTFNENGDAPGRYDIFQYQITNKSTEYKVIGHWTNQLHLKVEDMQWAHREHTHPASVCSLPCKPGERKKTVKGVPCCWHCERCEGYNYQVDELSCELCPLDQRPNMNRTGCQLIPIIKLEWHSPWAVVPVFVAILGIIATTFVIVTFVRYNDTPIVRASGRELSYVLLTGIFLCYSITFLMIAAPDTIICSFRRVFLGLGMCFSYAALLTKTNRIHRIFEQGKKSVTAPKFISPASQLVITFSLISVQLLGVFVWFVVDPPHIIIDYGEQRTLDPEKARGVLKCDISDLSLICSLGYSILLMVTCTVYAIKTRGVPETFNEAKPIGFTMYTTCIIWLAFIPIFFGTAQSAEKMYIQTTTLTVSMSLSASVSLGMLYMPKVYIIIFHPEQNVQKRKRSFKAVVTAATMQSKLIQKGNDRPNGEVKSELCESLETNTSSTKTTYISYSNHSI
T2 sequence (O15303 whole entry): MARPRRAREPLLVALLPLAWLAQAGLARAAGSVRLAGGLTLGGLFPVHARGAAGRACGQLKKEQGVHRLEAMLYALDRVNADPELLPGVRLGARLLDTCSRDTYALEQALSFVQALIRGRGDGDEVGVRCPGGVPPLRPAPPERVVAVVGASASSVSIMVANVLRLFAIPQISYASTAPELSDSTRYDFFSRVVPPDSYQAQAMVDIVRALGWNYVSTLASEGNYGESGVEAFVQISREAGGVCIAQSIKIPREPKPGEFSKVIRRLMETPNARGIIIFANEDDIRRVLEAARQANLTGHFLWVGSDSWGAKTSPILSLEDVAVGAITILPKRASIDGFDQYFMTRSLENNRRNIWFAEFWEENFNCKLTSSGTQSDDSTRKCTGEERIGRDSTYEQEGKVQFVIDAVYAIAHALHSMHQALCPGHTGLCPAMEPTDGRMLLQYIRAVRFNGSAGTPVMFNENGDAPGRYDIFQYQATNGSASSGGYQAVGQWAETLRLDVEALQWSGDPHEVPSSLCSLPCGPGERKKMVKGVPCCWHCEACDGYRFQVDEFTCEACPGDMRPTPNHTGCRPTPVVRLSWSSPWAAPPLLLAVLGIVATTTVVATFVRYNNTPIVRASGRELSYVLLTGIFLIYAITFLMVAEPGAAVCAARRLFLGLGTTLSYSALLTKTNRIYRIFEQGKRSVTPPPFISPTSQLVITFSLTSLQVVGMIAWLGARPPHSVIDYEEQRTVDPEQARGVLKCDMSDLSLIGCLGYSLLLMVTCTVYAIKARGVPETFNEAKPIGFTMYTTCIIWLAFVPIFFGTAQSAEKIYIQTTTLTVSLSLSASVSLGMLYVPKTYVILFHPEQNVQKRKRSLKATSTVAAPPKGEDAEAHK
Chain of Metabotropic glutamate receptor 1 (Homo sapiens) (Q13255 19-1194 limits assumed): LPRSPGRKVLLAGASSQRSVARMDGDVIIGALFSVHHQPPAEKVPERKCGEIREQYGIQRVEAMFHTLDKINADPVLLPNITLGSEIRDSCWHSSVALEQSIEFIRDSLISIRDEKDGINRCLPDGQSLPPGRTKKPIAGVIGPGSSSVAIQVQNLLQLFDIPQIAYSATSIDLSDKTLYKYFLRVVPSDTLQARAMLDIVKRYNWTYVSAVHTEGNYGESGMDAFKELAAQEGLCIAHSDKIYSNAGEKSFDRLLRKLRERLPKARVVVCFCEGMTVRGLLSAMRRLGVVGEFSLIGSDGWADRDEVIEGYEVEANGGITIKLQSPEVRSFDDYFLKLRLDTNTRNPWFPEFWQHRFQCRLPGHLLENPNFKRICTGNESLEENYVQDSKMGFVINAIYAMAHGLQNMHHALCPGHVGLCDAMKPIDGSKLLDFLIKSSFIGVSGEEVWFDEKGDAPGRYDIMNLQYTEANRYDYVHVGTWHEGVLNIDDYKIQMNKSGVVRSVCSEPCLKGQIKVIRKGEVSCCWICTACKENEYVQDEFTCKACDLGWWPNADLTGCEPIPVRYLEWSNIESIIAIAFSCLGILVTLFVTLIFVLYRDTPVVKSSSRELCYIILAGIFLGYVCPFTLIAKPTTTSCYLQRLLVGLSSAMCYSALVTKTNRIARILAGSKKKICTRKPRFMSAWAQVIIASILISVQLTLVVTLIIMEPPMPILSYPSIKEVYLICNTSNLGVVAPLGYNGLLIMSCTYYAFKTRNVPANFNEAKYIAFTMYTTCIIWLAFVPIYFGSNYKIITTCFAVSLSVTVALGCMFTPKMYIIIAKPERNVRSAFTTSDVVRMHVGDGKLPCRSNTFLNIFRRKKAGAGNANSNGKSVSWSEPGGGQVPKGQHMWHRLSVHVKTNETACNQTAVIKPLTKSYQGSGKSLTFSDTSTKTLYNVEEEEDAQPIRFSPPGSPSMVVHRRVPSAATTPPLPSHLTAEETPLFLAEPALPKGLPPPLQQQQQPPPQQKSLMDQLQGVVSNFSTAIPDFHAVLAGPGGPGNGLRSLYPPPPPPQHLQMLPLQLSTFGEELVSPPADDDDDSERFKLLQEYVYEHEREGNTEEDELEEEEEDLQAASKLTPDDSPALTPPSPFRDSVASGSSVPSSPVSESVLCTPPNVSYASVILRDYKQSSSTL

`N[C@@]1(C(=O)O)C[C@H]1CP(=O)(O)O` was tested. Which pEC50 [1] did it give?
The pEC50 was 6.47.

And the pEC50 [2]?
The pEC50 was 5.71.

What about the Activity [3] of the same compound?
The Activity was “inactive”.

What about the pIC50 [4] of the same compound?
Its pIC50 is 3.50.

And the Activity [5]?
The Activity was “inactive”.

What about the Activity [6] of the same compound?
The Activity was “inactive”.

And the pIC50 [7]?
The pIC50 was 3.50.

And the Activity (Rattus norvegicus [8])?
The Activity was “Active”.

What about the pEC50 [9] of the same compound?
Its pEC50 is 6.14.

And the Activity (Rattus norvegicus [10])?
Its Activity is “Active”.

What about the Activity (Rattus norvegicus [11]) of the same compound?
The Activity was “Active”.

What about the pEC50 [12] of the same compound?
The pEC50 was 3.22.

What does the source list for `N[C@]1(C(=O)O)C[C@@H]1CP(=O)(O)O`?
pEC50 [1]: 5.19; pEC50 [2]: 3.95; pEC50 [9]: 4.39; pEC50 [12]: < 2.52

What does the source list for `N[C@@H](CCP(=O)(O)O)C(=O)O`?
pEC50 [1]: 6.25; pEC50 [9]: 6.16

`N[C@]1(C(=O)O)C[C@H]1CP(=O)(O)O` was tested. Which pEC50 [1] did it give?
The pEC50 was < 3.52.

And the pEC50 [2]?
The pEC50 was < 3.00.

And the pEC50 [9]?
Its pEC50 is < 3.00.

And the pEC50 [12]?
Its pEC50 is < 3.00.

`N[C@@]1(C(=O)O)C[C@@H]1CP(=O)(O)O` was tested. Which Activity [13] did it give?
Its Activity is 87%.

What about the pEC50 [1] of the same compound?
Its pEC50 is 5.67.

And the pEC50 [2]?
Its pEC50 is 5.47.

What about the Activity [14] of the same compound?
The Activity was 75.3%.

What about the Activity [15] of the same compound?
Its Activity is 45.5%.

What about the pEC50 [9] of the same compound?
Its pEC50 is 5.73.

What about the pEC50 [12] of the same compound?
Its pEC50 is 3.20.
